Laboratory results published in ChEMBL document CHEMBL4325893, “Synthesis and antibacterial profiles of targeted triclosan derivatives” (2019).
≈ marks a conversion by molar mass, not a printed value.

How the values were obtained:
Aeromonas hydrophila = assay: Antibacterial activity against Aeromonas hydrophila OCC 778 after 18 hrs; type: functional; conditions: OCC 778, 18 h
Outline: (§1)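 Broth microdilution in Nutrient Broth No. 2; stocks in ethanol diluted to 0.01–128 µg/ml (triclosan) or 0.25–256 µg/ml (glycosides). Overnight 37 °C NB2 cultures diluted 1 in 10^4 in saline and added to the dilutions. Incubation at 37 °C with agitation, OD read every 15 min; MIC is the lowest concentration preventing any OD rise after 18 h.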

Citrobacter freundii [1] = assay: Antibacterial activity against Citrobacter freundii OCC 851 after 18 hrs; type: functional; conditions: OCC 851, 18 h; outline: as §1
Cronobacter sakazakii = assay: Antibacterial activity against Cronobacter sakazakii 29544 after 18 hrs; type: functional; conditions: Cronobacter sakazakii, 29544, 18 h; outline: as §1
Klebsiella aerogenes [2] = assay: Antibacterial activity against Enterobacter aerogenes ATCC 13048 after 18 hrs; type: functional; conditions: ATCC 13048, 18 h; outline: as §1
[3] = Antibacterial activity against Enterobacter cloacae ATCC 13047 after 18 hrs; type: functional, Enterobacter cloacae subsp. cloacae; conditions: ATCC 13047, 18 h; outline: as §1
Escherichia coli [4] = assay: Antibacterial activity against Escherichia coli ATCC 8739 after 18 hrs; type: functional; conditions: ATCC 8739, 18 h; outline: as §1
Escherichia coli [5] = assay: Antibacterial activity against Escherichia coli ATCC 10536 after 18 hrs; type: functional; conditions: ATCC 10536, 18 h; outline: as §1
Escherichia coli [6] = assay: Antibacterial activity against Escherichia coli ATCC 11775 after 18 hrs; type: functional; outline: as §1
Escherichia coli [7] = assay: Antibacterial activity against Escherichia coli ATCC 25922 after 18 hrs; type: functional; conditions: ATCC 25922, 18 h; outline: as §1
Escherichia coli [8] = assay: Antibacterial activity against Escherichia coli ATCC 35218 after 18 hrs; type: functional; conditions: ATCC 35218, 18 h; outline: as §1
Escherichia coli [9] = assay: Antibacterial activity against Escherichia coli 700728 after 18 hrs; type: functional; conditions: Escherichia coli, 700728, 18 h; outline: as §1
Escherichia coli [10] = assay: Antibacterial activity against Escherichia coli NCTC 13216 after 18 hrs; type: functional; conditions: NCTC 13216, 18 h; outline: as §1
Escherichia coli [11] = assay: Antibacterial activity against Escherichia coli OCC 122 after 18 hrs; type: functional; conditions: OCC 122, 18 h; outline: as §1
Escherichia hermannii = assay: Antibacterial activity against Escherichia hermannii 33650 after 18 hrs; type: functional; conditions: Atlantibacter hermannii, 33650, 18 h; outline: as §1
Hafnia alvei = assay: Antibacterial activity against Hafnia alvei 13337 after 18 hrs; type: functional; conditions: Hafnia alvei, 13337, 18 h; outline: as §1
Klebsiella aerogenes [12] = assay: Antibacterial activity against Klebsiella aerogenes NCTC 8167 after 18 hrs; type: functional; conditions: NCTC 8167, 18 h; outline: as §1
Klebsiella pneumoniae [13] = assay: Antibacterial activity against Klebsiella pneumoniae ATCC 10031 after 18 hrs; type: functional; conditions: ATCC 10031, 18 h; outline: as §1
Proteus mirabilis = assay: Antibacterial activity against Proteus mirabilis ATCC 12453 after 18 hrs; type: functional; conditions: ATCC 12453, 18 h; outline: as §1
Proteus vulgaris = assay: Antibacterial activity against Proteus vulgaris OCC 195 after 18 hrs; type: functional; conditions: OCC 195, 18 h; outline: as §1
Pseudomonas aeruginosa = assay: Antibacterial activity against Pseudomonas aeruginosa ATCC 27853 after 18 hrs; type: functional; conditions: ATCC 27853, 18 h; outline: as §1
Klebsiella pneumoniae [14] = assay: Antibacterial activity against Klebsiella pneumoniae ATCC 13883 after 18 hrs; type: functional; conditions: ATCC 13883, 18 h; outline: as §1
Citrobacter freundii [15] = assay: Antibacterial activity against Citrobacter freundii 8090 after 18 hrs; type: functional; conditions: Citrobacter freundii, 8090, 18 h; outline: as §1
Serratia marcescens = assay: Antibacterial activity against Serratia marcescens OCC 217 after 18 hrs; type: functional; conditions: OCC 217, 18 h; outline: as §1
Bacillus cereus = assay: Antibacterial activity against Bacillus cereus ATCC 14579 after 18 hrs; type: functional; conditions: ATCC 14579, 18 h; outline: as §1
Bacillus subtilis = assay: Antibacterial activity against Bacillus subtilis NCTC 10073 after 18 hrs; type: functional; conditions: NCTC 10073, 18 h; outline: as §1
Enterococcus faecalis [16] = assay: Antibacterial activity against Enterococcus faecalis ATCC 29212 after 18 hrs; type: functional; conditions: ATCC 29212, 18 h; outline: as §1
Enterococcus faecalis [17] = assay: Antibacterial activity against Enterococcus faecalis ATCC 33186 after 18 hrs; type: functional; conditions: ATCC 33186, 18 h; outline: as §1
Enterococcus faecium = assay: Antibacterial activity against Enterococcus faecium ATCC 19434 after 18 hrs; type: functional; conditions: ATCC 19434, 18 h; outline: as §1

OC[C@H]1O[C@@H](Oc2cc(Cl)ccc2Oc2ccc(Cl)cc2Cl)[C@H](O)[C@@H](O)[C@@H]1O
MIC (Aeromonas hydrophila): > 256 µg/mL
MIC (Citrobacter freundii [1]): 64 µg/mL (≈ 142 µM)
MIC (Cronobacter sakazakii): 64 µg/mL (≈ 142 µM)
MIC (Klebsiella aerogenes [2]): 64 µg/mL (≈ 142 µM)
MIC [3]: 16 µg/mL (≈ 35.4 µM)
MIC (Escherichia coli [4]): 8 to 64 µg/mL (≈ 17.7 to 142 µM)
MIC (Escherichia coli [5]): 8 to 64 µg/mL (≈ 17.7 to 142 µM)
MIC (Escherichia coli [6]): 8 to 64 µg/mL (≈ 17.7 to 142 µM)
MIC (Escherichia coli [7]): 8 to 64 µg/mL (≈ 17.7 to 142 µM)
MIC (Escherichia coli [8]): 8 to 64 µg/mL (≈ 17.7 to 142 µM)
MIC (Escherichia coli [9]): 8 to 64 µg/mL (≈ 17.7 to 142 µM)
MIC (Escherichia coli [10]): 8 to 64 µg/mL (≈ 17.7 to 142 µM)
MIC (Escherichia coli [11]): 8 to 64 µg/mL (≈ 17.7 to 142 µM)
MIC (Escherichia hermannii): 16 µg/mL (≈ 35.4 µM)
MIC (Hafnia alvei): 4 µg/mL (≈ 8.86 µM)
MIC (Klebsiella aerogenes [12]): 32 µg/mL (≈ 70.8 µM)
MIC (Klebsiella pneumoniae [13]): 0.5 µg/mL (≈ 1.11 µM)
MIC (Proteus mirabilis): 16 µg/mL (≈ 35.4 µM)
MIC (Proteus vulgaris): 64 µg/mL (≈ 142 µM)
MIC (Pseudomonas aeruginosa): > 256 µg/mL
MIC (Klebsiella pneumoniae [14]): 0.5 µg/mL (≈ 1.11 µM)
MIC (Citrobacter freundii [15]): 64 µg/mL (≈ 142 µM)
MIC (Serratia marcescens): > 256 µg/mL
MIC (Bacillus cereus): 256 µg/mL (≈ 567 µM)
MIC (Bacillus subtilis): 256 µg/mL (≈ 567 µM)
MIC (Enterococcus faecalis [16]): 16 µg/mL (≈ 35.4 µM)
MIC (Enterococcus faecalis [17]): 16 µg/mL (≈ 35.4 µM)
MIC (Enterococcus faecium): > 256 µg/mL
